# Reference: PubChem BioAssay
# Activity calls are given as the source filed them.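 Rule for the calls, unless noted: active = NADPH fluorescence slope more negative than the mean of all samples by about 3 SD, 99.7% confidence; inactive = the rest.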
# How the values were obtained:
# [1] = inhibitors of TNFa-induced NFkB p65 translocation, primary screen, imaging, HUVEC, MLSMR starter and 10KST1 sets (AID 438;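 active = inhibition above 20% together with a positive visual image hit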;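 note: compound added about 3h40 before a 20 min TNFalpha stimulation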;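 for inhibition: signal is the nuclear over cytoplasmic p65 intensity ratio per well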); conditions: HUVEC TNFa-induced p65 nuclear translocation; cell count: measured here: nuclei count (cytotoxicity indicator), at 2.08 µM; inhibition: at 2 µM, stronger effect = higher value, 0% TNFa-plus-vehicle, 100% no-TNFa wells
# [2] = inhibitors of mutant huntingtin aggregation, primary screen, imaging, exon1htt(103Q)mCFP cells, high-content imaging (AID 483;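 active = visual image review flags a hit and inhibition of aggregation exceeds 20%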;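 note: compound exposure lasted 3 days before fixation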;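 for nuclei count: percent of the per-plate median nuclei count of sample wells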); conditions: exon1htt(103Q)mCFP cell line, aggregate imaging, at 2 µM; inhibition of aggregation: stronger effect = higher value; nuclei count: measured here: cell count, toxicity
# [3] = inhibitors of E-selectin induction by TNFa, primary screen, imaging, HUVEC, immunofluorescence, MLSMR starter and 10KST1 sets (AID 487;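 active = visually confirmed hit in the image check and inhibition above 20%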;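 for inhibition: signal is fraction of cell area covered by stained E-selectin grains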;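 for nuclei count: 100% = median nuclei count of all wells on the same plate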); conditions: HUVEC TNFalpha-induced E-selectin immunofluorescence imaging, at 2 µM; inhibition: stronger effect = higher value; nuclei count: measured here: cell number, toxicity
# [4] = target: Voltage-gated potassium channel subunit beta-2 (Rattus norvegicus) (UniProt P62483); experiment: KvBeta enzyme negative modulators, primary screen, biochemical, NADPH fluorescence (AID 622;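 active = fluorescence slope higher than the sample average by over 3 SD, cut at about -0.22 in these data, passing the limit was not always enough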;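 note: slope of raw intensity against log time taken from 70 to 1610 s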); conditions: recombinant KvBeta, 4-cyanobenzaldehyde reduction, at 10 µM, stronger effect = higher value
# Voltage-gated potassium channel subunit beta-2 (Rattus norvegicus), sequence (P62483 whole entry, looked up): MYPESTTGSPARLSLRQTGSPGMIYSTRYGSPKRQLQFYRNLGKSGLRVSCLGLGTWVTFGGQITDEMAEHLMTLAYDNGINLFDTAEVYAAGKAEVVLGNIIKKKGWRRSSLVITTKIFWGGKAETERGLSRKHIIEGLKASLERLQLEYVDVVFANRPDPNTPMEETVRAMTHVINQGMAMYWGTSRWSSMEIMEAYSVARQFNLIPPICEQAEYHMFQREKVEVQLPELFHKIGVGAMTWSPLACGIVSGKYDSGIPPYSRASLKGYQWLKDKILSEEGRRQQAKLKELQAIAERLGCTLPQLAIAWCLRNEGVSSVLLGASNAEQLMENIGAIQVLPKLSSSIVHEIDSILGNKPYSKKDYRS
# [5] = target: Voltage-gated potassium channel subunit beta-2 (Rattus norvegicus) (UniProt P62483); experiment: KvBeta positive modulators, primary screen, biochemical, NADPH fluorescence (AID 623); conditions: Recombinant KvBeta, NADPH fluorescence decrease slope, 10 min; at 10 µM; stronger effect = lower value;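 note: fluorescence intensity change per second fitted from 20 to 320 s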
# [6] = target: Muscarinic acetylcholine receptor M4 (Homo sapiens) (UniProt P08173); experiment: compounds altering M4/GIRK thallium flux, either direction, primary screen, M4 allosteric agonist project, cell-based, HEK293 M4/GIRK, BTC-AM (AID 625;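 active = fluorescence slope after compound addition differing from the mean of all tested samples at 99.7% confidence, mostly higher but some lower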;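 note: thallium influx through GIRK channels coupled to M4 in HEK293 cells with BTC-AM dye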); conditions: at 10 µM, actives lie on both sides
# Muscarinic acetylcholine receptor M4 (Homo sapiens), sequence (P08173 whole entry, looked up): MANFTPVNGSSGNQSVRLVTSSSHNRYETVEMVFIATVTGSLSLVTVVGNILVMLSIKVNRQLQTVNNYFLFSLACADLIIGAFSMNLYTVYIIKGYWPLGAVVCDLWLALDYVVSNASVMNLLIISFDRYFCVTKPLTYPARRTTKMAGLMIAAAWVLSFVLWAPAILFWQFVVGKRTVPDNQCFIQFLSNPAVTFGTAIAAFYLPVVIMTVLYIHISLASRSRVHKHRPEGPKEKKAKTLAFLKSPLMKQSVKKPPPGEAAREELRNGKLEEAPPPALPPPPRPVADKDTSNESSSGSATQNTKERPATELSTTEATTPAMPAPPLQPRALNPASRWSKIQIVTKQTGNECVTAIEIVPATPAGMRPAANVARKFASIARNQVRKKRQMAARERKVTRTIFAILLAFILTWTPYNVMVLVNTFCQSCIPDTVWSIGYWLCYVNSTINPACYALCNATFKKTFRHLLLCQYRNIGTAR
# Outline: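 System: HEK293 cells with M4 receptor and GIRK channels | Incubation: Cells overnight at 37 °C, BTC-AM loading 1 h, reads 2 min total | Technique: Kinetic BTC-AM fluorescence sampled at 1 Hz, 10 s pre-addition baseline | Measure: Post-addition slope, 15–24 s, of baseline-normalized fluorescence | Control set: Carbachol positive, DMSO negative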
# [7] = inhibitors of Sendai virus-induced IRF3 signaling, primary screen, TLR/RLR signaling modifier project, cell-based, Sendai virus stimulus, luciferase, 10K MLSCN set (AID 602276;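 active = inhibition at or above 50% at 10 µM; inactive = inhibition below 50%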;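 note: firefly luciferase from ISG56 promoter only with Renilla not read in this screen; 0% = Sendai virus plus DMSO and 100% = medium plus DMSO without virus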); conditions: HEK293 RL24 IRF3 luciferase reporter, at 10 µM, stronger effect = higher value
# [8] = inhibitors of poly I:C-induced TLR3 signaling, primary screen, cell-based, poly I:C stimulus, luciferase, 10K MLSCN set (AID 602277;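 active = inhibition of the reporter signal at or above 50%; inactive = inhibition below 50%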); conditions: HEK293-TLR3 RL24 IRF3 luciferase reporter, at 10 µM, stronger effect = higher value
SMILES,cell count [1],inhibition [1],inhibition of aggregation [2],nuclei count [2] [%],inhibition [3],nuclei count [3] [%],fluorescence slope [4],NADPH fluorescence slope [5],fluorescence slope [6],inhibition [7],inhibition [8]
Cc1ccc(C)c(NC(=O)C2CCC(C)(C(=O)O)C2(C)C)c1 (stereo not drawn),352,-2.5% (inactive),6% (inactive),98,-105% (inactive),124,-0.603 (inactive),2.7e-06 (inactive),0.00734 (inactive),15.8% (inactive),30.8% (inactive)
COc1ccccc1NC(=O)N1CCCC1C(=O)NC1CCCCC1 (stereo not drawn),582,0.4% (inactive),9% (inactive),92.5,-19.7% (inactive),121,-0.227 (inactive),-2.2e-05 (inactive),0.00721 (inactive),15.6% (inactive),11.1% (inactive)
Cc1nc2ccccc2c(=O)n1NC(=O)c1ccc(F)cc1Cl,302,5% (inactive),9.2% (inactive),87.5,21.5% (inactive),70.3,-0.483 (inactive),-2.3e-05 (inactive),0.00433 (inactive),10.8% (inactive),8.86% (inactive)
O=C1CC(N2CCC(C(=O)N3CCCCC3)CC2)C(=O)N1 (stereo not drawn),349,4% (inactive),10.7% (inactive),115,-37.4% (inactive),148,-0.554 (inactive),-3.8e-05 (inactive),0.00558 (inactive),19.9% (inactive),16.2% (inactive)
Cc1cccc(OCC(=O)N2CCC(c3ccccc3)C2)c1 (stereo not drawn),380,4.3% (inactive),-13.6% (inactive),101,-6.3% (inactive),115,-0.426 (inactive),1.1e-05 (inactive),0.0091 (inactive),-65.5% (inactive),-177% (inactive)
COCCN1C(=O)C(=O)/C(=C(/O)c2ccc(OC(C)C)cc2)C1c1cccnc1 (stereo not drawn),644,-4.7% (inactive),-7.9% (inactive),116,19.8% (inactive),104,-0.422 (inactive),-1.5e-05 (inactive),0.00536 (inactive),17.3% (inactive),19.8% (inactive)
CCOc1ccccc1NC(=O)N1CCCC1C(=O)Nc1nnc(CC)s1 (stereo not drawn),599,-0.7% (inactive),-35.9% (inactive),63.6,-86% (inactive),98.7,-0.296 (inactive),-3.1e-05 (inactive),0.00525 (inactive),1.66% (inactive),12.7% (inactive)
CCOC(=O)c1c(NC(=O)c2ccoc2C)sc2c1CCC2,310,0% (inactive),-0.4% (inactive),96.2,-3.2% (inactive),96.3,-0.407 (inactive),-1.2e-05 (inactive),0.00584 (inactive),15.7% (inactive),-10.1% (inactive)
COc1ccc(OC)c(CNC(=O)CCN2C(=O)COc3ccccc32)c1,663,14.4% (inactive),21.7% (inactive),64,-29.9% (inactive),110,-0.479 (inactive),-6e-05 (inactive),0.00555 (inactive),-19.9% (inactive),-11.1% (inactive)
CCCN1C(=O)SC(CC(=O)Nc2ccc(Br)cc2)C1=O (stereo not drawn),246,-7.8% (inactive),-2.4% (inactive),96.5,-47.8% (inactive),104,-0.444 (inactive),2.7e-05 (inactive),0.00512 (inactive),-2.25% (inactive),7.35% (inactive)
COC(=O)c1[nH]c2ccccc2c1NS(=O)(=O)c1ccc(OC)cc1OC,655,-11.9% (inactive),13% (inactive),103,-72% (inactive),118,-0.524 (inactive),-0.000111 (inactive),0.00563 (inactive),19.9% (inactive),37.3% (inactive)
Cn1nc(-c2ccc(C(=O)NCC3CCCO3)cc2)c2ccccc2c1=O (stereo not drawn),796,-3.5% (inactive),37.8% (inactive),104,-18.3% (inactive),116,-0.574 (inactive),-5.3e-05 (inactive),0.00681 (inactive),19.3% (inactive),31.4% (inactive)
Cc1noc(C)c1C(=O)Nc1sc(C)c(C)c1C#N,264,3.7% (inactive),7.6% (inactive),87.5,-40.3% (inactive),103,-0.436 (inactive),-2.4e-06 (inactive),0.00444 (inactive),-9.52% (inactive),-43.8% (inactive)
COc1ccc(-n2ncc3c(NCc4ccc5c(c4)OCO5)ncnc32)cc1,360,-4.3% (inactive),9.7% (inactive),94.3,-9.3% (inactive),105,-0.539 (inactive),-4.4e-05 (inactive),0.00526 (inactive),-4.14% (inactive),-24.9% (inactive)
COc1c2ccoc2nc2c(OC)c(OCC(O)C(C)(C)O)ccc12 (stereo not drawn),411,-1.6% (inactive),-14.6% (inactive),101,-62.9% (inactive),138,-0.11 (inactive),-1.8e-05 (inactive),0.00374 (inactive),15.7% (inactive),7.86% (inactive)
O=C(c1noc2c1CCc1ccccc1-2)N1CCOCC1,234,-5.4% (inactive),18.9% (inactive),90.2,-35.7% (inactive),120,-0.572 (inactive),2.9e-06 (inactive),0.0064 (inactive),-5.37% (inactive),-37.8% (inactive)
CCc1cc(-c2[nH]ncc2-c2ccc3c(c2)OCO3)c(O)cc1O,511,0.5% (inactive),26% (inactive),97.8,-11.5% (inactive),111,-0.572 (inactive),3.5e-05 (inactive),0.00533 (inactive),14% (inactive),-66.6% (inactive)
NC(=O)SCC(=O)Nc1cccc(Cl)c1,449,-0.5% (inactive),-7.6% (inactive),119,-267% (inactive),132,-0.576 (inactive),-1.5e-06 (inactive),0.00648 (inactive),18.6% (inactive),15.3% (inactive)
COc1ccc(Cl)cc1Nc1nc(C)cc(=O)[nH]1,271,-3.7% (inactive),10% (inactive),61.7,39.6% (inactive),44,-0.562 (inactive),-2.9e-05 (inactive),0.00528 (inactive),16% (inactive),19.5% (inactive)
CCOC(=O)CSc1cn2c(n1)CCC2,547,-10.9% (inactive),14.3% (inactive),66.8,-25.8% (inactive),89.1,-0.595 (inactive),1.5e-05 (inactive),0.00761 (inactive),-11.5% (inactive),-11.4% (inactive)
COc1cccc(C(=O)Nc2ccc(N(C)C)cc2)c1OC,718,0.8% (inactive),1.4% (inactive),104,-79.8% (inactive),109,-0.493 (inactive),1.7e-05 (inactive),0.00556 (inactive),-4.94% (inactive),-69.6% (inactive)
Cc1ccccc1-c1noc(N)c1C#N,515,5.3% (inactive),-0.5% (inactive),95.2,4.6% (inactive),103,-0.317 (inactive),-2.3e-05 (inactive),0.00617 (inactive),12.5% (inactive),-2.11% (inactive)
O=C1C2CCCN2C(c2ccc(Cl)cc2)N1c1nccs1 (stereo not drawn),378,-7.5% (inactive),-18.3% (inactive),99.7,12.8% (inactive),92.8,-0.556 (inactive),-6e-05 (inactive),0.00531 (inactive),11.3% (inactive),13.5% (inactive)
O=C(CCCCn1c(=O)[nH]c2ccsc2c1=O)NCc1cccnc1,684,-1% (inactive),5% (inactive),99.7,3.5% (inactive),119,-0.46 (inactive),-5.1e-05 (inactive),0.00456 (inactive),17% (inactive),15.3% (inactive)
CCSC1=C(C#N)C(c2cccc(OC)c2)CC(=O)N1 (stereo not drawn),667,-14.3% (inactive),-16.9% (inactive),101,-70.7% (inactive),114,-0.496 (inactive),-3.8e-05 (inactive),0.00475 (inactive),14.9% (inactive),11.6% (inactive)
CCOC(=O)c1[nH]c2ccc(F)cc2c1NC(=O)C(C)N1CCc2cc(OC)c(OC)cc2C1 (stereo not drawn),436,0.5% (inactive),15.1% (inactive),76.9,42.5% (inactive),96,-0.574 (inactive),-3.4e-05 (inactive),0.00265 (inactive),-0.796% (inactive),35.3% (inactive)
CCOC(=O)C1CCN(C(=O)CSc2n[nH]c(=O)[nH]c2=O)CC1,653,7.8% (inactive),16.5% (inactive),88.6,34.2% (inactive),114,-0.339 (inactive),-5.5e-05 (inactive),0.00512 (inactive),12.2% (inactive),9.53% (inactive)
O=c1c[n+]([O-])c2ccccc2n1OCc1ccccn1,649,-0.8% (inactive),-17.9% (inactive),103,-73% (inactive),106,-0.464 (inactive),2.5e-05 (inactive),0.00798 (inactive),-4.06% (inactive),-7.39% (inactive)
